These results are taken from article PMC2213299 (The Journal of Experimental Medicine, 2004).

Where no end group is shown, it is not given here. The star is where a group is joined. αGalNAc = CC(=O)N[C@@H]1[C@@H](O)[C@@H](O)[C@@H](CO)O[C@@H]1*

The first assay concerns the target K^b molecules (MHC class I H-2K^b) purified from EL-4 cells (mouse (endogenous in EL-4)). Nature of the assay: radioligand binding.
As for AIIASFAAL, the half-inhibitory concentration (IC50) (commonly the concentration that gives 50% inhibition) worked out at 4 nM. Molecule AAAAFAAL showed a 50% inhibitory concentration (IC50) of 75 nM. Molecule AIIAS(αGalNAc)FAAL [AIIA(GalNac-O-ser)FAAL] yielded an IC50 of 4 nM.

Molecule AIIAAFAAL came in with a 50% inhibitory concentration (IC50) of 10 nM. Still for that read-out and setting: the figure for SSSSFSSL is 509 nM; for AIIASFAAL (βGal-[1→3]-α-GalNAc-O-serine (TF antigen) at position 5) [AIIA(βGal-[1→3]-α-GalNAc-O-ser)FAAL] it is 4 nM. Take GGGGFGGL: the IC50 stood at 53000 nM.

The target of the next assay is K^b molecules (Mus musculus, UniProt P01901).
Experiment: not given
Type of assay: binding, murine. In short, it runs like this:
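Kb was affinity-purified from filtered Nonidet P-40 lysates of EL-4 cells. 5–10 nM Kb was incubated with a 125I-labelled known Kb-binding peptide plus test compound for 48 h in PBS with 0.05% Nonidet P-40 and protease inhibitors. Bound and free peptide were separated by gel filtration on TSK columns. IC50 is the amount inhibiting 50% of radioligand binding.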
With AAAAAFAAL [AAAAAFAAL], 610 nM corresponded to half-maximal inhibition (IC50). AAAAFAAL [AAAAFAAL] yielded an IC50 of 75 nM. The same measure, in the same setting: the figure for AAIAAFAAL [AAIAAFAAL] is 90 nM.

AIAAAFAAL [AIAAAFAAL]: the IC50 turned out to be 240 nM. Molecule AIIAAFAAL [AIIAAFAAL] yielded a half-inhibitory concentration (IC50) of 10 nM. GGGGFGGL [GGGGFGGL] returned a half-maximal inhibitory concentration (IC50) of 53000 nM. The same measure, in the same setting: the figure for SSSSFSSL [SSSSFSSL] is 509 nM.
